In publication PMC8693849 (RSC Advances, 2021):
Converted amounts (≈) assume the structure as drawn.

Tests used:
Gram-positive bacteria = assay: Agar diffusion method; format: cell-based, S. aureus (ATCC 25923) and S. pyogenes (ATCC 19615); settings: summary of Table 1
How it was run: (§1)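 Bacterial strains were tested by agar diffusion on nutrient agar (peptone 5 and meat extract 3 g L⁻¹ in distilled water, pH 7.0, 2% agar, autoclaved 121 °C for 20 min). Each test compound (1 mg) was dissolved in 1 mL DMSO and made up to 10 mL with sterile water (100 μg mL⁻¹ stock). The solution was placed in the agar, and inhibition zones were measured after 24 h incubation. Values are the mean of triplicate readings.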

S. pyogenes (ATCC 19615) = assay: Agar diffusion method, zone of inhibition; format: cell-based, Streptococcus pyogenes; settings: for zone of inhibition at 10 µg/mL / zone of inhibition at 15 µg/mL: Streptococcus pyogenes, ATCC19615, 24 h, read-out: Diameter of zone inhibition; for Diameter of zone inhibition: S. pyogenes (ATCC 19615), average of triplicate
C. albicans = assay: Agar diffusion method, zone of inhibition; format: cell-based, Candida albicans; settings: for zone of inhibition at 10 µg/mL / zone of inhibition at 15 µg/mL: Candida albicans, 24 h, read-out: Diameter of zone inhibition; for Diameter of zone inhibition: C. albicans, average of triplicate
How it was run: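 For agar diffusion against C. albicans, each test compound (1 mg) was dissolved in 1 mL DMSO and diluted to 10 mL with sterile water (100 μg mL⁻¹ stock). The solution was placed in the agar, and the inhibition zone diameter was read after 24 h. Values are the average of triplicate readings.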

[1] = tested on: MRSA1 (methicillin resistant S. aureus); assay: Minimal inhibitory concentration; format: cell-based; settings: for SI (selectivity index, CC50/MIC): MRSA1 vs VERO cells; for Activity against methicillin resistant S. aureus: MDR clinical isolate, Table 2
How it was run: (§2)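 Broth microdilution against MDR clinical isolates: 80 μl Mueller–Hinton broth plus 20 μl tween 80 received 100 μl test compound, then two-fold serial dilution. Each well was inoculated with 100 μl of 0.5 McFarland suspension ([…]) and incubated covered at 35 ± 2 °C for 24 h. MIC is the lowest concentration inhibiting growth.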

[2] = tested on: P. phaseolicola (GSPB 2828); assay: Agar diffusion method, zone of inhibition; format: cell-based, Pseudomonas phaseolicola; settings: Pseudomonas, 24 h, read-out: Diameter of zone inhibition
How it was run: as §1

[3] = tested on: K. pneumoniae (MDR clinical isolate); assay: Zone of inhibition against MDR clinical isolate; format: cell-based; settings: for zone of inhibition at 15 µg/mL: Klebsiella pneumoniae, read-out: Diameter of zone inhibition; for Diameter of zone inhibition: MDR K. pneumoniae clinical isolate, 15 μg mL^−1
[4] = tested on: MRSA1 (methicillin resistant S. aureus); assay: Zone of inhibition against MDR clinical isolate; format: cell-based; settings: for zone of inhibition at 15 µg/mL: Staphylococcus aureus, read-out: Diameter of zone inhibition; for Diameter of zone inhibition: MRSA1 clinical isolate, 15 μg mL^−1
S. aureus (ATCC 25923) = assay: Agar diffusion method, zone of inhibition; format: cell-based, Staphylococcus aureus; settings: for zone of inhibition at 10 µg/mL / zone of inhibition at 15 µg/mL: Staphylococcus aureus, ATCC25923, 24 h, read-out: Diameter of zone inhibition; for Diameter of zone inhibition: S. aureus (ATCC 25923), average of triplicate
How it was run: as §1

P. fluorescens (S 97) = assay: Agar diffusion method, zone of inhibition; format: cell-based, Pseudomonas fluorescens; settings: for zone of inhibition at 15 µg/mL / zone of inhibition at 10 µg/mL: Pseudomonas fluorescens, 24 h, read-out: Diameter of zone inhibition
How it was run: as §1

Gram-negative bacteria = assay: Agar diffusion method; format: cell-based, P. phaseolicola (GSPB 2828) and P. fluorescens (S 97); settings: summary of Table 1
How it was run: as §1

[5] = tested on: K. pneumoniae (MDR clinical isolate); assay: Minimal inhibitory concentration; format: cell-based; settings: for SI (selectivity index, CC50/MIC): K. pneumoniae vs VERO cells
How it was run: as §2

[6] = tested on: K. pneumoniae (MDR clinical isolate); assay: Minimum bactericidal concentration; format: cell-based; settings: >4 = bacteriostatic
VERO cells = assay: In vitro cytotoxicity, MTT assay; format: cell-based, African Green Monkey; settings: normal VERO cells, 72 h, Table 4
[7] = tested on: MRSA1 (methicillin resistant S. aureus); assay: Minimum bactericidal concentration; format: cell-based; settings: MRSA; >4 = bacteriostatic
[8] = MDR K. pneumoniae clinical isolate, Table 2

Molecule | Activity against Gram-positive bacteria (Gram-positive bacteria) | zone of inhibition at 10 µg/mL (S. pyogenes (ATCC 19615)) [mm] | zone of inhibition at 10 µg/mL (C. albicans) [mm] | zone of inhibition at 15 µg/mL (C. albicans) [mm] | SI (selectivity index, CC50/MIC) [1] | MIC ([1]; Staphylococcus aureus) [µg/mL] | zone of inhibition at 10 µg/mL [2] [mm] | zone of inhibition at 15 µg/mL [2] [mm] | zone of inhibition at 15 µg/mL [3] [mm] | zone of inhibition at 15 µg/mL [4] [mm] | zone of inhibition at 10 µg/mL (S. aureus (ATCC 25923)) [mm] | zone of inhibition at 15 µg/mL (P. fluorescens (S 97)) [mm] | Activity against Gram-negative bacteria (Gram-negative bacteria) | MIC ([5]; K. pneumoniae, Table 4) [µg/mL] | zone of inhibition at 10 µg/mL (P. fluorescens (S 97)) [mm] | also measured
CC(=O)C1=C(C)N2NC(C)(c3ccccc3O)N(C(Cc3c[nH]c4ccccc34)C(=O)O)C2=NC1c1ccc(Cl)cc1 (centres unmarked) [Compound 2d, 2-(6-Acetyl-5-(4-chlorophenyl)-2-(2-hydroxyphenyl)-2,7-dimethyl-1,2-dihydro-[1,2,4]triazolo[1,5-a]pyrimidin-3(5H)-yl)-3-(1H-indol-3-yl)propanoic acid] | active | 20 | 9 | 12 | 20 | 25 (≈ 42.8 µM) | 12 | 22 | 6 | 28 | 20 |  |  |  |  | MIC ([1]; MRSA1, Table 4): 25 µg/mL (≈ 42.8 µM)
CC(C(=O)O)N1c2nc(-c3ccc(Cl)cc3)c(C#N)c(=O)n2NC1(C)c1ccccc1O (centres unmarked) [Compound 9b, 2-(5-(4-Chlorophenyl)-6-cyano-2-(2-hydroxyphenyl)-2-methyl-7-oxo-1,2-dihydro-[1,2,4]triazolo[1,5-a]pyrimidin-3(7H)-yl)propanoic acid] |  |  | 6 | 8 |  |  | 19 |  | 29 | 7 | 15 | 28 | active | 25 (≈ 55.3 µM) |  | zone of inhibition at 15 µg/mL (S. pyogenes (ATCC 19615)): 25 mm; SI (selectivity index, CC50/MIC) [5]: 10; zone of inhibition at 15 µg/mL (S. aureus (ATCC 25923)): 26 mm
2-(5-(4-Chlorophenyl)-6-cyano-2-(2-hydroxyphenyl)-7-imino-1,2-dihydro-[1,2,4]triazolo[1,5-a]pyrimidin-3(7H)-yl)propanoic acid [Compound 8a] |  |  |  |  |  |  |  |  |  |  |  |  | active |  |  | Diameter of zone inhibition (P. fluorescens (S 97); P. fluorescens (S 97), 15 μg mL^−1, 24 h, average of triplicate): 29 mm; MIC index (MBC/MIC) [6]: > 4; Diameter of zone inhibition (S. pyogenes (ATCC 19615); 10 μg mL^−1, 24 h): 12 mm; CC50 (VERO cells): 125 µg/mL; Diameter of zone inhibition (C. albicans; 10 μg mL^−1, 24 h): 10 mm; Diameter of zone inhibition (C. albicans; 15 μg mL^−1, 24 h): 13 mm; MIC ([5]; K. pneumoniae, Table 3): 12.5 µg/mL; MIC [5, 8]: 12.5 µg/mL; Diameter of zone inhibition [3]: 28 mm; Diameter of zone inhibition [4]: 6 mm; Diameter of zone inhibition (S. aureus (ATCC 25923); 10 μg mL^−1, 24 h): 13 mm; Diameter of zone inhibition (S. aureus (ATCC 25923); 15 μg mL^−1, 24 h): 20 mm
CCOC(=O)C1=C(C)N2NC(c3ccccc3O)N(C(Cc3c[nH]c4ccccc34)C(=O)O)C2=NC1c1ccc(Cl)cc1 (centres unmarked) [Compound 3c, 2-(5-(4-Chlorophenyl)-6-(ethoxycarbonyl)-2-(2-hydroxyphenyl)-7-methyl-1,2-dihydro-[1,2,4]triazolo[1,5-a]pyrimidin-3(5H)-yl)-3-(1H-indol-3-yl)propanoic acid] | active |  | 6 | 7 | 20 | 12.5 (≈ 20.8 µM) | 10 |  | 9 | 24 |  | 23 |  |  | 8 | MIC index (MBC/MIC) [7]: > 4; Activity against methicillin resistant S. aureus [1]: remarkable activity; MIC ([1]; MRSA1, Table 3): 12.5 µg/mL (≈ 20.8 µM)
2-(5-(4-Chlorophenyl)-6-cyano-2-(2-hydroxyphenyl)-7-imino-2-methyl-1,2-dihydro-[1,2,4]triazolo[1,5-a]pyrimidin-3(7H)-yl)propanoic acid [Compound 8b] |  |  |  |  |  |  |  |  |  |  |  |  | active | 25 |  | Diameter of zone inhibition (S. pyogenes (ATCC 19615); 15 μg mL^−1, 24 h): 26 mm; CC50 (VERO cells): 125 µg/mL; Diameter of zone inhibition (C. albicans; 10 μg mL^−1, 24 h): 8 mm; Diameter of zone inhibition (C. albicans; 15 μg mL^−1, 24 h): 10 mm; MIC [5, 8]: 25 µg/mL; Diameter of zone inhibition [3]: 27 mm; Diameter of zone inhibition [4]: 8 mm; Diameter of zone inhibition (S. aureus (ATCC 25923); 10 μg mL^−1, 24 h): 12 mm; Diameter of zone inhibition (S. aureus (ATCC 25923); 15 μg mL^−1, 24 h): 22 mm
N#Cc1c(-c2ccc(Cl)cc2)nc2n(c1=O)NC(c1ccccc1O)N2C(Cc1c[nH]c2ccccc12)C(=O)O (centres unmarked) [Compound 9c, 2-(5-(4-Chlorophenyl)-6-cyano-2-(2-hydroxyphenyl)-7-oxo-1,2-dihydro-[1,2,4]triazolo[1,5-a]pyrimidin-3(7H)-yl)-3-(1H-indol-3-yl)propanoic acid] | active | 19 | 9 | 11 | 10 | 25 (≈ 45.2 µM) | 10 | 22 | 13 | 27 |  | 20 |  |  | 11 | MIC ([1]; MRSA1, Table 4): 25 µg/mL (≈ 45.2 µM)
CC(C(=O)O)N1c2nc(-c3ccc(Cl)cc3)c(C#N)c(=O)n2NC1c1ccccc1O (centres unmarked) [Compound 9a, 2-(5-(4-Chlorophenyl)-6-cyano-2-(2-hydroxyphenyl)-7-oxo-1,2-dihydro-[1,2,4]triazolo[1,5-a]pyrimidin-3(7H)-yl)propanoic acid] |  | 12 | 6 | 9 |  |  |  | 30 | 27 | 5 |  | 30 | active | 25 (≈ 57.1 µM) |  | zone of inhibition at 15 µg/mL (S. pyogenes (ATCC 19615)): 27 mm; SI (selectivity index, CC50/MIC) [5]: 20; zone of inhibition at 15 µg/mL (S. aureus (ATCC 25923)): 26 mm
CC1(c2ccccc2O)Nn2c(nc(-c3ccc(Cl)cc3)c(C#N)c2=O)N1C(Cc1c[nH]c2ccccc12)C(=O)O (centres unmarked) [Compound 9d, 2-(5-(4-Chlorophenyl)-6-cyano-2-(2-hydroxyphenyl)-2-methyl-7-oxo-1,2-dihydro-[1,2,4]triazolo[1,5-a]pyrimidin-3(7H)-yl)-3-(1H-indol-3-yl)propanoic acid] | active | 19 | 7 | 8 | 40 | 12.5 (≈ 22 µM) | 10 |  | 11 | 29 | 20 | 23 |  |  | 12 | MIC index (MBC/MIC) [7]: > 4; Activity against methicillin resistant S. aureus [1]: remarkable activity; MIC ([1]; MRSA1, Table 3): 12.5 µg/mL (≈ 22 µM)
